According to ChEMBL document CHEMBL4689842, “EUbOPEN Chemogenomics Library wave 1” (2021):
Where “and” joins values, the source holds several entries; their conditions need not be identical. Equal entries are not always repeated.

Test system: U2OS
Experiment: Multiplex assay against U2OS
Type: toxicity, cell-based
Conditions: human
How it was run: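 With compound added, live cells were imaged on a CQ1 microscope at 37°C and 5% CO2; staining with Hoechst33342, BioTracker Green Microtubule Cytoskeleton Dye, MitoTracker Red and Annexin V Alexa Fluor 680 had been done at seeding. The CellPathfinder machine-learning gating scheme split cells into Hoechst high-intensity objects or normal cells, normal cells into healthy, pyknosed or fragmented nuclei, and pyknosed cells into mitotic or apoptotic. The tubulin, mitochondrial-mass and membrane-permeability phenotypes are per cents of healthy-nucleus cells.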

[1] = 12 h, 1 µM, compound concentration 1 uM, replicate 1
[2] = 12 h, 1 µM, compound concentration 1 uM, replicate 2
[3] = 24 h, 1 µM, compound concentration 1 uM, replicate 1
[4] = 24 h, 1 µM, compound concentration 1 uM, replicate 2
[5] = 12 h, 10 µM, compound concentration 10 uM, replicate 1
[6] = 12 h, 10 µM, compound concentration 10 uM, replicate 2
[7] = 24 h, 10 µM, compound concentration 10 uM, replicate 1
[8] = 24 h, 10 µM, compound concentration 10 uM, replicate 2
[9] = 48 h, 1 µM, compound concentration 1 uM, replicate 1
[10] = 48 h, 1 µM, compound concentration 1 uM, replicate 2
[11] = 48 h, 10 µM, compound concentration 10 uM, replicate 1
[12] = 48 h, 10 µM, compound concentration 10 uM, replicate 2

For `CN([C@@H](Cc1ccc(OS(=O)(=O)c2cccc3cnccc23)cc1)C(=O)N1CCN(c2ccccc2)CC1)S(=O)(=O)c1cccc2cnccc12`, the “Population Apoptotic (%)” value [1] was 52% and 61%, the “Population Fragmented Nuclei (%)” value [1] was 3% and 2% and the “Population Healthy Nuclei (%)” value [1] was 83% and 89%. The “Population Hoechst High Intensity Objects (%)” value [1] was 1%, the “Population Membrane Permeable-Phenotype (%)” value [1] was 38% and 75% and the “Population Mitochondria Different-Phenotype (%)” value [1] was 32% and 23%. For the same molecule, the “Population Mitotic Cells (%)” value [1] was 47% and 38%, the “Population Normal (%)” value [1] was 98% and the “Population Pyknosed Nuclei (%)” value [1] was 12% and 7%. For the same molecule, the “Population Tubulin-Different-Phenotype (%)” value [1] was 99%, the “Total Cell Count” value [1] was 150 and 181 and the “Population Apoptotic (%)” value [2] was 25% and 40%. The “Population Fragmented Nuclei (%)” value [2] was 16% and 6%, the “Population Healthy Nuclei (%)” value [2] was 74% and 79% and the “Population Hoechst High Intensity Objects (%)” value [2] was 13% and 15%. The “Population Membrane Permeable-Phenotype (%)” value [2] was 33% and 69%, the “Population Mitochondria Different-Phenotype (%)” value [2] was 46% and 45% and the “Population Mitotic Cells (%)” value [2] was 75% and 60%. For the same molecule, the “Population Normal (%)” value [2] was 86% and 84%, the “Population Pyknosed Nuclei (%)” value [2] was 9% and 13% and the “Population Tubulin-Different-Phenotype (%)” value [2] was 100%. The “Total Cell Count” value [2] was 104 and 101, the “Population Apoptotic (%)” value [3] was 69% and 58% and the “Population Fragmented Nuclei (%)” value [3] was 4% and 5%. The “Population Healthy Nuclei (%)” value [3] was 75% and 73%, the “Population Hoechst High Intensity Objects (%)” value [3] was 2% and 1% and the “Population Membrane Permeable-Phenotype (%)” value [3] was 25% and 68%. For the same molecule, the “Population Mitochondria Different-Phenotype (%)” value [3] was 55%, the “Population Mitotic Cells (%)” value [3] was 30% and 41% and the “Population Normal (%)” value [3] was 97% and 98%. For the same molecule, the “Population Pyknosed Nuclei (%)” value [3] was 20% and 21%, the “Population Tubulin-Different-Phenotype (%)” value [3] was 98% and 99% and the “Total Cell Count” value [3] was 154 and 198. For the same molecule, the “Population Apoptotic (%)” value [4] was 57% and 53%, the “Population Fragmented Nuclei (%)” value [4] was 15% and 12% and the “Population Healthy Nuclei (%)” value [4] was 68%. For the same molecule, the “Population Hoechst High Intensity Objects (%)” value [4] was 12% and 9%, the “Population Membrane Permeable-Phenotype (%)” value [4] was 32% and 54% and the “Population Mitochondria Different-Phenotype (%)” value [4] was 62% and 70%. For the same molecule, the “Population Mitotic Cells (%)” value [4] was 42% and 46%, the “Population Normal (%)” value [4] was 87% and 90% and the “Population Pyknosed Nuclei (%)” value [4] was 15%. The “Population Tubulin-Different-Phenotype (%)” value [4] was 100% and the “Total Cell Count” value [4] was 99 and 102.

`Cl.O=c1c2cccn2c2ccccc2n1CCCN1CCC(c2ccc(Cl)cc2)CC1` was tested, and the “Population Apoptotic (%)” value [1] was 53%, the “Population Fragmented Nuclei (%)” value [1] was 8% and the “Population Healthy Nuclei (%)” value [1] was 77%. The “Population Hoechst High Intensity Objects (%)” value [1] was 7%, the “Population Membrane Permeable-Phenotype (%)” value [1] was 2% and the “Population Mitochondria Different-Phenotype (%)” value [1] was 55%. For the same molecule, the “Population Mitotic Cells (%)” value [1] was 46%, the “Population Normal (%)” value [1] was 92% and the “Population Pyknosed Nuclei (%)” value [1] was 14%. The “Population Tubulin-Different-Phenotype (%)” value [1] was 39%, the “Total Cell Count” value [1] was 233 and the “Population Apoptotic (%)” value [2] was 60%. The “Population Fragmented Nuclei (%)” value [2] was 16%, the “Population Healthy Nuclei (%)” value [2] was 73% and the “Population Hoechst High Intensity Objects (%)” value [2] was 8%. The “Population Membrane Permeable-Phenotype (%)” value [2] was 0%, the “Population Mitochondria Different-Phenotype (%)” value [2] was 56% and the “Population Mitotic Cells (%)” value [2] was 40%. The “Population Normal (%)” value [2] was 91%, the “Population Pyknosed Nuclei (%)” value [2] was 9% and the “Population Tubulin-Different-Phenotype (%)” value [2] was 30%. For the same molecule, the “Total Cell Count” value [2] was 119, the “Population Apoptotic (%)” value [5] was 81% and the “Population Healthy Nuclei (%)” value [5] was 58%. The “Population Hoechst High Intensity Objects (%)” value [5] was 8%, the “Population Membrane Permeable-Phenotype (%)” value [5] was 61% and the “Population Mitotic Cells (%)” value [5] was 18%. The “Population Normal (%)” value [5] was 91%, the “Population Pyknosed Nuclei (%)” value [5] was 20% and the “Population Tubulin-Different-Phenotype (%)” value [5] was 99%. For the same molecule, the “Total Cell Count” value [5] was 201, the “Population Apoptotic (%)” value [6] was 78% and the “Population Fragmented Nuclei (%)” value [6] was 21%. For the same molecule, the “Population Healthy Nuclei (%)” value [6] was 57%, the “Population Hoechst High Intensity Objects (%)” value [6] was 11% and the “Population Membrane Permeable-Phenotype (%)” value [6] was 74%. The “Population Mitochondria Different-Phenotype (%)” value [6] was 98%, the “Population Mitotic Cells (%)” value [6] was 21% and the “Population Normal (%)” value [6] was 89%. The “Population Pyknosed Nuclei (%)” value [6] was 21%, the “Population Tubulin-Different-Phenotype (%)” value [6] was 98% and the “Total Cell Count” value [6] was 58. The “Population Apoptotic (%)” value [3] was 55%, the “Population Fragmented Nuclei (%)” value [3] was 9% and the “Population Healthy Nuclei (%)” value [3] was 73%. The “Population Hoechst High Intensity Objects (%)” value [3] was 4%, the “Population Membrane Permeable-Phenotype (%)” value [3] was 0% and the “Population Mitochondria Different-Phenotype (%)” value [3] was 45%. For the same molecule, the “Population Mitotic Cells (%)” value [3] was 44%, the “Population Normal (%)” value [3] was 95% and the “Population Pyknosed Nuclei (%)” value [3] was 16%. The “Population Tubulin-Different-Phenotype (%)” value [3] was 26%, the “Total Cell Count” value [3] was 300 and the “Population Apoptotic (%)” value [4] was 25%. For the same molecule, the “Population Fragmented Nuclei (%)” value [4] was 16%, the “Population Healthy Nuclei (%)” value [4] was 70% and the “Population Hoechst High Intensity Objects (%)” value [4] was 7%. For the same molecule, the “Population Membrane Permeable-Phenotype (%)” value [4] was 2%, the “Population Mitochondria Different-Phenotype (%)” value [4] was 38% and the “Population Mitotic Cells (%)” value [4] was 75%. For the same molecule, the “Population Normal (%)” value [4] was 92%, the “Population Pyknosed Nuclei (%)” value [4] was 13% and the “Population Tubulin-Different-Phenotype (%)” value [4] was 19%. For the same molecule, the “Total Cell Count” value [4] was 147, the “Population Apoptotic (%)” value [7] was 88% and the “Population Fragmented Nuclei (%)” value [7] was 21%. The “Population Healthy Nuclei (%)” value [7] was 45%, the “Population Hoechst High Intensity Objects (%)” value [7] was 6% and the “Population Membrane Permeable-Phenotype (%)” value [7] was 76%. The “Population Mitochondria Different-Phenotype (%)” value [7] was 96%, the “Population Mitotic Cells (%)” value [7] was 11% and the “Population Normal (%)” value [7] was 93%. The “Population Pyknosed Nuclei (%)” value [7] was 33%, the “Population Tubulin-Different-Phenotype (%)” value [7] was 100% and the “Total Cell Count” value [7] was 229. For the same molecule, the “Population Apoptotic (%)” value [8] was 87%, the “Population Fragmented Nuclei (%)” value [8] was 14% and the “Population Healthy Nuclei (%)” value [8] was 64%. The “Population Hoechst High Intensity Objects (%)” value [8] was 7%, the “Population Membrane Permeable-Phenotype (%)” value [8] was 72% and the “Population Mitochondria Different-Phenotype (%)” value [8] was 98%. For the same molecule, the “Population Mitotic Cells (%)” value [8] was 12%, the “Population Normal (%)” value [8] was 92% and the “Population Pyknosed Nuclei (%)” value [8] was 20%. The “Population Tubulin-Different-Phenotype (%)” value [8] was 98%, the “Total Cell Count” value [8] was 65 and the “Population Apoptotic (%)” value [9] was 51%. For the same molecule, the “Population Fragmented Nuclei (%)” value [9] was 6%, the “Population Healthy Nuclei (%)” value [9] was 82% and the “Population Hoechst High Intensity Objects (%)” value [9] was 4%. The “Population Membrane Permeable-Phenotype (%)” value [9] was 2%, the “Population Mitochondria Different-Phenotype (%)” value [9] was 17% and the “Population Mitotic Cells (%)” value [9] was 48%. The “Population Normal (%)” value [9] was 95%, the “Population Pyknosed Nuclei (%)” value [9] was 10% and the “Population Tubulin-Different-Phenotype (%)” value [9] was 11%. For the same molecule, the “Total Cell Count” value [9] was 287, the “Population Apoptotic (%)” value [10] was 62% and the “Population Fragmented Nuclei (%)” value [10] was 18%. For the same molecule, the “Population Healthy Nuclei (%)” value [10] was 70%, the “Population Hoechst High Intensity Objects (%)” value [10] was 5% and the “Population Membrane Permeable-Phenotype (%)” value [10] was 4%. For the same molecule, the “Population Mitochondria Different-Phenotype (%)” value [10] was 24%, the “Population Mitotic Cells (%)” value [10] was 37% and the “Population Normal (%)” value [10] was 94%. For the same molecule, the “Population Pyknosed Nuclei (%)” value [10] was 11%, the “Population Tubulin-Different-Phenotype (%)” value [10] was 18% and the “Total Cell Count” value [10] was 131. For the same molecule, the “Population Apoptotic (%)” value [11] was 87%, the “Population Fragmented Nuclei (%)” value [11] was 18% and the “Population Healthy Nuclei (%)” value [11] was 28%. For the same molecule, the “Population Hoechst High Intensity Objects (%)” value [11] was 12%, the “Population Membrane Permeable-Phenotype (%)” value [11] was 84% and the “Population Mitochondria Different-Phenotype (%)” value [11] was 100%. For the same molecule, the “Population Mitotic Cells (%)” value [11] was 12%, the “Population Normal (%)” value [11] was 87% and the “Population Pyknosed Nuclei (%)” value [11] was 53%. The “Population Tubulin-Different-Phenotype (%)” value [11] was 100%, the “Total Cell Count” value [11] was 318 and the “Population Apoptotic (%)” value [12] was 88%. The “Population Fragmented Nuclei (%)” value [12] was 16%, the “Population Healthy Nuclei (%)” value [12] was 46% and the “Population Hoechst High Intensity Objects (%)” value [12] was 10%. For the same molecule, the “Population Membrane Permeable-Phenotype (%)” value [12] was 67%, the “Population Mitochondria Different-Phenotype (%)” value [12] was 97% and the “Population Mitotic Cells (%)” value [12] was 11%. For the same molecule, the “Population Normal (%)” value [12] was 89%, the “Population Pyknosed Nuclei (%)” value [12] was 36% and the “Population Tubulin-Different-Phenotype (%)” value [12] was 97%. For the same molecule, the “Total Cell Count” value [12] was 74.
